# Laboratory results published in ChEMBL document CHEMBL4052792, “3-Hydroxykynurenine, a Tryptophan Metabolite Generated during the Infection, Is Active Against Trypanosoma cruzi” (ACS Med Chem Lett, 2017).
# The source made the active and inactive calls. The calls are words filed in the database; no cut-off is given here.
# How the values were obtained:
# Trypanosoma cruzi [1] = assay: Trypanocidal activity against Trypanosoma cruzi Tulahuen amastigotes infected in BALB/C mouse bone marrow derived macrophages assessed as decrease in parasite infected macrophages at 200 uM after 72 hrs by immunofluorescence assay; assay type: functional
# Method in brief: (§1)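 Macrophages were infected with trypomastigotes and treated with 3-HK for 24 h. Immunofluorescence counts were made at 72 h post-infection. Intracellular parasites per 200 cells were expressed relative to medium-treated cultures, and infected cells were counted among 200 macrophages. Data are means ± SD of four independent experiments.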
# Trypanosoma cruzi [2] = assay: (§2) Trypanocidal activity against Trypanosoma cruzi Tulahuen amastigotes infected in BALB/C mouse bone marrow derived macrophages assessed as endocytic index at 2 uM treated for 24 hrs followed by compound washout measured after 48 hrs by immunofluorescence assay (reference value: 213.66 +/- 58.79); assay type: functional
# Trypanosoma cruzi [3] = assay: Trypanocidal activity against Trypanosoma cruzi Tulahuen amastigote forms infected in BALB/C mouse bone marrow derived macrophages assessed as decrease in parasite growth at 200 uM after 72 hrs by immunofluorescence assay; assay type: functional; method in brief: as §1
# Trypanosoma cruzi [4] = assay: as §2, with “as parasite infected macrophages” for “as endocytic index”, “at 1200” for “at 2”, “value: 26.84” for “value: 213.66”, “+/- 7.81%)” for “+/- 58.79)”; assay type: functional
# Trypanosoma cruzi [5] = assay: Trypanocidal activity against Trypanosoma cruzi Tulahuen amastigotes infected in BALB/C mouse bone marrow derived macrophages assessed as reduction intracellular parasite growth after 24 hrs by immunofluorescence assay; assay type: functional, cell-based; method in brief: as §1
# Trypanosoma cruzi [6] = assay: Trypanocidal activity against Trypanosoma cruzi Tulahuen amastigotes infected in BALB/C mouse bone marrow derived macrophages assessed as endocytic index at 1200 uM treated for 24 hrs followed by compound washout measured after 48 hrs by immunofluorescence assay (reference value: 213.66 +/- 58.79); assay type: functional
# Trypanosoma cruzi [7] = assay: Trypanostatic activity against Trypanosoma cruzi Tulahuen amastigotes infected in BALB/C mouse bone marrow derived macrophages assessed as effect on flagellar pocket at 20 uM after 24 hrs by transmission electron microscopic analysis; assay type: functional
# Method in brief: (§3)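 Bone marrow-derived macrophages were infected for 24 h, then exposed to 20 μM for 24 h or left untreated. Intracellular amastigote ultrastructure was examined by transmission electron microscopy, covering mitochondrion, nucleus, kinetoplast, flagellum, flagellar pocket, subpellicular microtubules and cytoplasmic structures.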
# [8] = Induction of apoptosis in BALB/C mouse BMDM assessed as cells with hypodiploid DNA content at 10000 uM after 24 hrs by FITC/propidium iodide staining based flow cytometric analysis (reference value: 29.9%); assay type: functional
# Trypanosoma cruzi [9] = assay: as §2, with “as parasite infected macrophages” for “as endocytic index”, “at 20” for “at 2”, “value: 26.84” for “value: 213.66”, “+/- 7.81%)” for “+/- 58.79)”; assay type: functional
# Jurkat [10] = assay: Cytotoxicity against human Jurkat cells assessed as reduction in cell viability at 1200 to 2000 uM after 48 hrs by trypan blue exclusion assay; assay type: cell-based
# Method in brief: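 Human PBMC and Jurkat cells were treated for 48 h with a range of 3-HK concentrations or left untreated. Viable cells were counted under light microscopy by trypan blue exclusion. Data are means ± SD of four independent experiments.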
# Trypanosoma cruzi [11] = assay: as §2, with “as parasite infected macrophages” for “as endocytic index”, “at 1500” for “at 2”, “value: 26.84” for “value: 213.66”, “+/- 7.81%)” for “+/- 58.79)”; assay type: functional
# Trypanosoma cruzi [12] = assay: Trypanocidal activity against Trypanosoma cruzi Tulahuen trypomastigotes assessed as reduction in parasites after 24 to 48 hrs by trypan blue assay; assay type: functional
# Method in brief: (§4)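 Bloodstream trypomastigotes were incubated at 37 °C in culture medium alone or with increasing doses for 24, 48 and 72 h. Parasite death was scored as percentage by trypan blue exclusion. Results are means ± SD of three independent experiments.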
# Trypanosoma cruzi [13] = assay: as §2, with “as parasite infected macrophages” for “as endocytic index”, “at 800” for “at 2”, “value: 26.84” for “value: 213.66”, “+/- 7.81%)” for “+/- 58.79)”; assay type: functional
# [14] = Cytotoxicity against BALB/C mouse BMDM assessed as reduction in cell viability at 0.2 to 2000 uM after 24 hrs by trypan blue exclusion assay; assay type: cell-based
# Method in brief: (§5)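 Mammalian cells (human PBMC, Swan 71, Jurkat; bone marrow-derived macrophages; J774) were exposed to 3-HK at 0.2 to 2000 μM for 24 h. Viability was then scored by trypan blue exclusion.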
# Trypanosoma cruzi [15] = assay: Reduction of mitochondrial membrane potential in Trypanosoma cruzi Tulahuen trypomastigotes after 24 hrs by Rh123/PI staining-based flow cytometric analysis; assay type: functional
# Method in brief: (§6)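 Trypomastigotes were treated with 3-HK for 24 h at 37 °C, then incubated with PI plus Rh123. Rh123 fluorescence was read by flow cytometry in PI-negative (live) parasites. The depolarized fraction was taken as the low-fluorescence M2 population. Index of variation = (treated median − control median)/control median. Three experiments were run.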
# [16] = Induction of apoptosis in BALB/C mouse BMDM assessed as cells with hypodiploid DNA content at 8000 uM after 24 hrs by FITC/propidium iodide staining based flow cytometric analysis (reference value: 29.9%); assay type: functional
# Trypanosoma cruzi [17] = assay: Trypanostatic activity against Trypanosoma cruzi Tulahuen amastigotes infected in BALB/C mouse bone marrow derived macrophages assessed as kinetoplast structure disorganization at 20 uM after 24 hrs by transmission electron microscopic analysis; assay type: functional; method in brief: as §3
# Trypanosoma cruzi [18] = assay: Trypanocidal activity against Trypanosoma cruzi Tulahuen amastigotes infected in BALB/C mouse bone marrow derived macrophages assessed as reduction in endocytic index at 0.2 uM after 72 hrs by immunofluorescence assay relative to control; assay type: functional
# Trypanosoma cruzi [19] = assay: Induction of mitochondrial membrane depolarization in Trypanosoma cruzi Tulahuen trypomastigotes at 0.2 uM after 24 hrs by Rh123/propidium iodide staining-based flow cytometric analysis (reference value: 3.25 +/- 1.66%); assay type: functional; method in brief: as §6
# Trypanosoma cruzi [20] = assay: as §2, with “parasite infected macrophages” for “endocytic index”, “26.84” for “213.66”, “7.81%)” for “58.79)”; assay type: functional
# Trypanosoma cruzi [21] = assay: Trypanocidal activity against Trypanosoma cruzi Tulahuen trypomastigotes assessed as increase in parasite death up to 72 hrs by trypan blue assay; assay type: functional; method in brief: as §4
# PBMC = assay: Cytotoxicity against human PBMC assessed as reduction in cell viability at 0.2 to 2000 uM after 24 hrs by trypan blue exclusion assay; assay type: cell-based; method in brief: as §5
# Trypanosoma cruzi [22] = assay: Trypanostatic activity against Trypanosoma cruzi Tulahuen amastigotes infected in BALB/C mouse bone marrow derived macrophages assessed as effect in subpelicullar microtubules at 20 uM after 24 hrs by transmission electron microscopic analysis; assay type: functional; method in brief: as §3
# Trypanosoma cruzi [23] = assay: Trypanocidal activity against Trypanosoma cruzi Tulahuen trypomastigotes in culture medium after 48 hrs by trypan blue assay
# Trypanosoma cruzi [24] = assay: Trypanocidal activity against Trypanosoma cruzi Tulahuen amastigotes infected in BALB/C mouse bone marrow derived macrophages assessed as endocytic index at 20 uM treated for 24 hrs followed by compound washout measured after 48 hrs by immunofluorescence assay (reference value: 213.66 +/- 58.79); assay type: functional
# Trypanosoma cruzi [25] = assay: Trypanostatic activity against Trypanosoma cruzi Tulahuen amastigotes infected in BALB/C mouse bone marrow derived macrophages assessed as swollen mitochondrion at 20 uM after 24 hrs by transmission electron microscopic analysis; assay type: functional; method in brief: as §3
# Jurkat [26] = assay: Cytotoxicity against human Jurkat cells assessed as reduction in cell viability at 0.2 to 2000 uM after 24 hrs by trypan blue exclusion assay; assay type: cell-based; method in brief: as §5
# Trypanosoma cruzi [27] = assay: Trypanocidal activity against Trypanosoma cruzi Tulahuen amastigotes infected in BALB/C mouse bone marrow derived macrophages assessed as endocytic index at 200 uM treated for 24 hrs followed by compound washout measured after 48 hrs by immunofluorescence assay (reference value: 213.66 +/- 58.79); assay type: functional
smiles,measurement,setting,value
Nc1c(O)cccc1C(=O)C[C@H](N)C(=O)O,Activity,Trypanosoma cruzi [1],Active
same,Activity,Trypanosoma cruzi [2],60.59
same,Activity,Trypanosoma cruzi [3],Active
same,Activity,Trypanosoma cruzi [4],14.83%
same,IC50,Trypanosoma cruzi [5],0.2 µM
same,Activity,Trypanosoma cruzi [6],106.06
same,Activity,Trypanosoma cruzi [7],inactive
same,Activity,[8],29.5%
same,Activity,Trypanosoma cruzi [9],8.63%
same,Activity,Jurkat [10],Toxic
same,Activity,Trypanosoma cruzi [11],18.07%
same,IC50,Trypanosoma cruzi [12],200 to 1200 µM
same,Activity,Trypanosoma cruzi [13],15.1%
same,Activity,[14],Non-Toxic
same,Activity,Trypanosoma cruzi [15],Dose-dependent effect
same,Activity,[16],29.9%
same,Activity,Trypanosoma cruzi [17],Active
same,inhibition at 0.2 µM,Trypanosoma cruzi [18],68%
same,Activity,Trypanosoma cruzi [19],3.88%
same,Activity,Trypanosoma cruzi [20],12.4%
same,Activity,Trypanosoma cruzi [21],Dose-dependent effect
same,Activity,PBMC,Non-Toxic
same,Activity,Trypanosoma cruzi [22],inactive
same,IC50,Trypanosoma cruzi [23],200 µM
same,Activity,Trypanosoma cruzi [24],51.74
same,Activity,Trypanosoma cruzi [25],Active
same,Activity,Jurkat [26],Non-Toxic
same,Activity,Trypanosoma cruzi [27],51.43
